Experimental data taken from PMC11359639 (ACS Omega, 2024).
“Also recorded” adds a separate entry of the source.

Experiments:
[1] = tested on: TNF-α; assay: TNF-α level in supernatant of LPS-induced RAW264.7 cells; assay type: cell-based; conditions: RAW264.7 cells supernatant, LPS 1 μg/mL, 1 μM, 48 h
Outline: (§1)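 RAW264.7 cells were allowed to attach, then the medium was replaced with 1 μg/mL LPS plus test compound at final concentrations of 1, 10 and 100 μM, with DMSO used for solubilisation where needed. […] After 48 h culture, the supernatant was assayed for IL-1β, IL-6 and TNF-α. Values are means of three independent experiments, mean ± SD, compared by one-way ANOVA.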

[2] = tested on: IL-1β; assay: IL-1β level in supernatant of LPS-induced RAW264.7 cells; assay type: cell-based; conditions: RAW264.7 cells supernatant, LPS 1 μg/mL, 1 μM, 48 h
Outline: as §1

[3] = tested on: IL-6; assay: IL-6 level in supernatant of LPS-induced RAW264.7 cells; assay type: cell-based; conditions: RAW264.7 cells supernatant, LPS 1 μg/mL, 1 μM, 48 h
Outline: as §1

[4] = tested on: CIA (collagen-induced arthritis) model; assay: Rat CIA; assay type: in vivo; conditions: for paw volume of rats: CIA rats, 15 days
[5] = tested on: IL-6; assay: Rat CIA model, serum IL-6 concentration; assay type: in vivo; conditions: CIA rats, 50 and 100 (mg/kg)/day oral, compared with model group
[6] = tested on: TNF-α; assay: Rat CIA model, serum TNF-α concentration; assay type: in vivo; conditions: CIA rats, 50 and 100 (mg/kg)/day oral, compared with model group
[7] = tested on: TLR4; assay: TLR4 protein expression in RAW264.7 cells by immunofluorescence; assay type: cell-based; conditions: LPS-induced RAW264.7 cells, 1 μM, 24 h, vs model group
Outline: (§2)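 They were PBS-washed, fixed in 4% fixative for 45 min, permeabilised with 0.25% Triton for 15 min and blocked with 5% BSA for 10 min. Staining used rabbit anti-mouse TLR4 or TNF-α (1:100, 4 °C overnight), FITC anti-rabbit (1:400, 37 °C, 30 min) and DAPI. Mean cell fluorescence was read by confocal microscopy.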

[8] = tested on: TNF-α; assay: TNF-α protein expression in RAW264.7 cells by immunofluorescence; assay type: cell-based; conditions: LPS-induced RAW264.7 cells, 1 μM, 24 h, vs model group
Outline: as §2

[9] = tested on: NF-κB; assay: NF-κB protein expression in RAW264.7 cells by immunofluorescence; assay type: cell-based; conditions: LPS-induced RAW264.7 cells, 1 μM, 24 h, vs model group
[10] = tested on: TLR4; assay: TLR4 protein expression in RAW264.7 cells by Western blot; assay type: cell-based; conditions: LPS-induced RAW264.7 cells, 1 μM, 24 h, vs model group
Outline: (§3)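 Lysis was in RIPA containing 1% PMSF on ice for 3–4 h, followed by centrifugation at 12000 rpm for 15 min. Supernatants were stored at −80 °C, and TLR4 and TNF-α protein were detected by Western blot.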

[11] = tested on: TNF-α; assay: TNF-α protein expression in RAW264.7 cells by Western blot; assay type: cell-based; conditions: LPS-induced RAW264.7 cells, 1 μM, 24 h, vs model group
Outline: as §3

[12] = tested on: NF-κB; assay: NF-κB protein expression in RAW264.7 cells by Western blot; assay type: cell-based; conditions: LPS-induced RAW264.7 cells, 1 μM, 24 h, vs model group
[13] = tested on: TLR4; assay: TLR4 mRNA expression in RAW264.7 cells by RT-PCR; assay type: cell-based; conditions: LPS-induced RAW264.7 cells, 1 μM, 24 h, vs model group
[14] = tested on: TNF-α; assay: TNF-α mRNA expression in RAW264.7 cells by RT-PCR; assay type: cell-based; conditions: LPS-induced RAW264.7 cells, 1 μM, 24 h, vs model group
[15] = tested on: NF-κB; assay: NF-κB mRNA expression in RAW264.7 cells by RT-PCR; assay type: cell-based; conditions: LPS-induced RAW264.7 cells, 1 μM, 24 h, vs model group
[16] = Pharmacokinetics in Sprague-Dawley rats; assay type: in vivo, rat; conditions: for maximum concentration: SD rats; for half-life: male, Sprague-Dawley, rat, plasma
Outline: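 Male SD rats (6–8 weeks) received test compound in 10% DMSO + 10% Solutol HS15 + 80% (20% HP-β-CD saline), either 20 mg/kg via foot dorsal vein or 100 mg/kg by oral gavage. Samples were kept on wet ice and spun at 2000g for 5 min at 4 °C within 15 min. Plasma was analysed by LC-MS/MS.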

CC(=O)CC(=O)C1CCCC1=O (stereo not drawn) [Compound 3a, 1-(2-Oxocyclopentyl)butane-1,3-dione]
Inflammatory factor TNF-α [1]: 520.6 ± 54.6 pg/L
Inflammatory factor IL-1β [2]: 512.0 ± 85.0 pg/L
Inflammatory factor IL-6 [3]: 196.2 ± 14.3 pg/L

COC(=O)C1CCC(C(=O)CC(C)=O)C1=O (stereo not drawn) [Compound 3g, Methyl 2-oxo-3-(3-oxobutanoyl)cyclopentane-1-carboxylate]
Inflammatory factor TNF-α [1]: 339.8 ± 49.2 pg/L
Inflammatory factor IL-1β [2]: 408.2 ± 69.1 pg/L
Inflammatory factor IL-6 [3]: 170.3 ± 25.3 pg/L

CCOC(=O)C1CCC(C(=O)CC(C)=O)C1=O (stereo not drawn) [Compound 3h, Ethyl 2-oxo-3-(3-oxobutanoyl)cyclopentane-1-carboxylate]
Inflammatory factor TNF-α [1]: 524.7 ± 48.5 pg/L
Inflammatory factor IL-1β [2]: 506.0 ± 65.1 pg/L
Inflammatory factor IL-6 [3]: 197.4 ± 21.3 pg/L

CC(=O)CC(=O)C1CCC(C(C)=O)C1=O (stereo not drawn) [Compound 3i, 1-(3-Acetyl-2-oxocyclopentyl)butane-1,3-dione]
Inflammatory factor TNF-α [1]: 424.5 ± 87.6 pg/L
Inflammatory factor IL-1β [2]: 558.4 ± 66.9 pg/L
Inflammatory factor IL-6 [3]: 205.2 ± 25.9 pg/L

CCCCCC1C(=O)C(C(=O)CC(C)=O)CC1CC(=O)OC (stereo not drawn) [Compound 3j, Methyl 2-(3-oxo-4-(3-oxobutanoyl)-2-pentylcyclopentyl)acetate]
Inflammatory factor TNF-α [1]: 400.6 ± 60.2 pg/L
Inflammatory factor IL-1β [2]: 488.8 ± 66.1 pg/L
Inflammatory factor IL-6 [3]: 163.8 ± 25.9 pg/L

CC(=O)CC(=O)C1CC(C)C(=O)C1=O (stereo not drawn) [Compound 3k, 3-Methyl-5-(3-oxobutanoyl) cyclopentane-1,2-dione]
Inflammatory factor TNF-α [1]: 217.8 ± 20.3 pg/L
Inflammatory factor IL-1β [2]: 278.6 ± 58.1 pg/L
Inflammatory factor IL-6 [3]: 96.6 ± 9.8 pg/L
paw volume of rats ([4]; high dose 100 (mg/kg)/day oral): basically unchanged
paw volume of rats ([4]; low dose 50 (mg/kg)/day oral): basically unchanged
effect in collagen-induced arthritis model compared with methotrexate ([4]; administered orally): effects similar to those of methotrexate; also recorded: effect similar to that of the positive control group methotrexate
serum IL-6 concentration [5]: decreased significantly and reached the normal level
serum TNF-α concentration [6]: decreased significantly and reached the normal level
expression of TLR4 protein (immunofluorescence) [7]: significantly down-regulated
expression of TNF-α protein (immunofluorescence) [8]: significantly down-regulated
expression of NF-κB protein (immunofluorescence) [9]: significantly down-regulated
expression of TLR4 protein (Western blot) [10]: significantly down-regulated
expression of TNF-α protein (Western blot) [11]: significantly down-regulated
expression of NF-κB protein (Western blot) [12]: significantly down-regulated
expression of TLR4 gene (RT-PCR) [13]: significant down-regulated
expression of TNF-α gene (RT-PCR) [14]: significant down-regulated
expression of NF-κB gene (RT-PCR) [15]: significant down-regulated
maximum concentration ([16]; intravenous dose 20 mg/kg): 1603 ng/mL
maximum concentration ([16]; oral dose 100 mg/kg): 2014 ng/mL
half-life ([16]; iv, 20 mg/kg): 30 to 60 min
half-life ([16]; po, 100 mg/kg): 30 to 60 min

CN(Cc1cnc2nc(N)nc(N)c2n1)c1ccc(C(=O)N[C@@H](CCC(=O)O)C(=O)O)cc1 [methotrexate, reference compound]
Inflammatory factor TNF-α [1]: 236.8 ± 18.7 pg/L
Inflammatory factor IL-1β [2]: 337.6 ± 47.8 pg/L
Inflammatory factor IL-6 [3]: 114.1 ± 2.8 pg/L
expression of TLR4 protein (immunofluorescence) [7]: significantly down-regulated
expression of TNF-α protein (immunofluorescence) [8]: significantly down-regulated
expression of TLR4 protein (Western blot) [10]: significantly down-regulated
expression of TNF-α protein (Western blot) [11]: significantly down-regulated
expression of TLR4 gene (RT-PCR) [13]: significantly down-regulated
expression of TNF-α gene (RT-PCR) [14]: significantly down-regulated
